TAAR1 ag – agonists of human TAAR1; 360,000 tested, 0.99% active; Q96RJ0; activation, % at 3 µM; CHO RD-HGA16 TAAR1, Fluo-8 calcium fluorescence; vehicle wells 0%, saturating PEA agonist 100%;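 active = activation above the mean activation of all test compounds in the run plus 3 SD, cut at about 38% in these data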
Target sequence (Q96RJ0 whole entry, looked up): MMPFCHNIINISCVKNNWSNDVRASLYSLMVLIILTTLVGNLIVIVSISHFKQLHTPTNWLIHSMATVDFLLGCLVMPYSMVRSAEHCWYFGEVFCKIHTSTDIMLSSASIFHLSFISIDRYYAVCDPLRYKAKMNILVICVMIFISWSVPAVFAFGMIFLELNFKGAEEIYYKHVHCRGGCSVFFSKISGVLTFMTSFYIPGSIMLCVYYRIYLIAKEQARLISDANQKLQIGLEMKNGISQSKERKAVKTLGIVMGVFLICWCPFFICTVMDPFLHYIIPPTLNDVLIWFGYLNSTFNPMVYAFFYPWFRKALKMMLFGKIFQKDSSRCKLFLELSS
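Repeats: no replicates (n 1) | Material: CHO-derived RD-HGA16 cells with stable Gα16 and human TAAR1 | Technique: Kinetic Fluo-8 calcium fluorescence | Schedule: 17-24 h seeding, 75 min 37 °C dye, 30 min RT | Evaluation: % activation from peak over basal fluorescence ratio, DMSO-to-PEA scaled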
TAAR1 antag – human TAAR1 antagonism; Q96RJ0; CHO RD-HGA16 TAAR1, Fluo-8 calcium fluorescence, antagonist; inhibition, % at 3 µM; 360,000 tested, 1.5% active; AID 624466;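 active = inhibition above a per-plate cutoff, the mean inhibition of test compounds on that plate plus 3 SD, cut at about 49% in these data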;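 also: 0% = DMSO plus EC80 beta-PEA response and 100% = DMSO alone without agonist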
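Material: RD-HGA16 CHO cells with stable hTAAR1 and Gα16; Dosing: single nominal final test compound concentration of 3 µM; Schedule: seeding 17-24 h prior, 75-min 37 °C, 30-min RT dye loading; Detection: kinetic Fluo-8 calcium fluorescence measurement; Measure: % inhibition from peak post-agonist over basal fluorescence ratio; Benchmarks: vehicle and agonist controls.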
OX1R antag-1 – human HCRTR1 antagonism; O43613; CHO/OX1R cells, Fluo-8 calcium fluorescence, orexin A; AID 434989; 330,000 tested, 0.43% active; inhibition, % at 5 µM;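 active = inhibition above its plate's threshold, mean inhibition of all tested compounds on the plate plus 3 SD, cut at about 37% in these data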;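 also: 0% = orexin A challenge wells and 100% = SB-334867-A antagonist wells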
OX1R antag-2 – antagonists of human orexin 1 receptor (OX1R); OX1R-expressing cells, FRET antagonist read-out; inhibition, % at 6.6 µM; 330,000 tested, 1.8% active; in the data active = inhibition mostly above about 38%, no sharp cut-off; inactive = mostly below about 40%;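 also: 0% = agonist challenge alone and 100% = reference antagonist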
CHO parental Ca – signal in parental CHO cells, OX1R antagonist counter-screen; inhibition, % at 5.6 µM; 330,000 tested, 0.63% active; parental CHO-K1, ATP-induced calcium, Fluo-8 fluorescence;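 active = inhibition above that plate's mean sample inhibition plus 3 SD, cut at about 26% in these data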;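 also: 0% = ATP-challenged DMSO wells and 100% = DMSO wells without ATP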
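material = parental CHO cells | also added = ATP as calcium-mobilizing challenge | dosing = single point at 5.6 µM | detection = intracellular calcium via Fluo-8 no-wash fluorescent dye | read-out = % inhibition | benchmarks = low control ATP plus DMSO, high control DMSO only | repeats = one well per compound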
Active calls of the source: *; / = not tested or not shown. A selection: hits, their analogues and other compounds. The true share with any hit is near 3.9%.

SMILES | TAAR1 ag | TAAR1 antag | OX1R antag-1 | OX1R antag-2 | CHO parental Ca
OC(CNCCc1ccc(C(F)(F)F)cc1)COC(c1ccccc1)c1ccccc1 (centres undefined) | 35 | 35 | 49* | -5 | 89*
COc1ccc(NC(=O)N(C)C[C@H]2OCc3cn(nn3)CCCC(=O)N([C@@H](C)CO)C[C@@H]2C)cc1 | 3 | -18 | / | / | /
OC(c1ccc(F)cc1)c1nc(-c2cccc(F)c2)cs1 (centres undefined) | -2 | -7 | / | / | /
Cc1ccc(C)c(S(=O)(=O)N2CCCC2CNC(=O)C(=O)NC2CC2)c1 (centres undefined) | 2 | 0 | -11 | 24 | -8
CN1OC[C@@H]2CN(C(=O)c3ccc([N+](=O)[O-])cc3)[C@H](c3ccccc3Br)C[C@@H]21 | 0 | -28 | / | / | /
Cc1cc(NC(=O)Cc2ccsc2)ccc1Br | 0 | -11 | -19 | 10 | 0
COc1ccc(OC)c(N/C(C)=C/C(=O)c2ccncc2)c1 | 0 | -27 | -40 | 16 | -17
COc1cccc(-c2nn(C)c3sc(C(=O)NCc4ccc5c(c4)OCO5)cc23)c1 | 3 | -3 | -24 | 23 | -8
Cc1noc(C)c1CSc1nc2ccccc2nc1NS(=O)(=O)c1ccc(Cl)cc1 | / | / | -9 | 61* | -8
COc1cc(/C=C/C(=O)NC(=O)c2ccccc2O)ccc1OC(C)=O | 1 | 14 | 4 | 66* | -13
Cc1nn(-c2cccc([N+](=O)[O-])c2)c(N)c1-c1ccccc1 | 1 | -2 | -23 | 41* | -2
COc1ccc2sc(N(CCCN(C)C)C(=O)c3ccc(S(=O)(=O)N4CCCC4)cc3)nc2c1 | 12 | -33 | 1 | 10 | -11
Cc1ccc(NC(=O)C2COc3ccccc3O2)cc1 (centres undefined) | 3 | 7 | -25 | -4 | -5
CC1(Cc2c(Cl)cccc2Cl)C(=O)Nc2cc(-c3ccccc3Cl)ccc21 (centres undefined) | 0 | -1 | / | / | /
O=C(Cc1ccc(Cl)cc1)NC1CCCCCC1 | 2 | -13 | -9 | 15 | -9
N#CC1=C(N)N2C(=C(C#N)C1c1ccc(Br)cc1)Nc1ccccc12 (centres undefined) | 12 | 41 | -2 | 76* | 14
COc1cc(-c2cc(C(=O)Nc3ccc(S(=O)(=O)Nc4ncccn4)cc3)c3ccccc3n2)cc(OC)c1OC | 0 | -33 | -3 | 0 | 1
COc1ccccc1CNC(=O)COC(=O)c1nccnc1N | 3 | -30 | -16 | 17 | -4
Cc1ccc(S(=O)(=O)N(C)C)cc1NC(=O)C1CCCCN1S(=O)(=O)c1ccccc1 (centres undefined) | 15 | -22 | -27 | 10 | -32
CN(C)c1cccc2c(S(=O)(=O)NCC3CCN(C(=O)C(=O)c4cccs4)CC3)cccc12 | 2 | -20 | / | / | /
COc1ccccc1C(=O)Nc1ccnn1C1CCN(CC2CC=CCC2)CC1 (centres undefined) | 0 | 3 | -26 | 6 | -8
Cc1ccc(CN2CC(N3CCC[C@@H]3C)CS2(=O)=O)cc1 (some centres undefined) | 1 | -9 | / | / | /
Cc1ccc2n(n1)c(=O)c(Cc1ccccc1)c([O-])[n+]2-c1ccccc1 | 0 | 21 | -6 | 48* | 2
O=C(O)c1ccc(-c2nc3ccccc3s2)o1 | 1 | -25 | 3 | 22 | -1
Cc1ccc(Cn2c(=N)c(C(=O)NCC3CCCO3)cc3c(=O)n4ccccc4nc32)cc1 (centres undefined) | -4 | 6 | -11 | 56* | -8
SMILES | TAAR1 ag | TAAR1 antag | OX1R antag-1 | OX1R antag-2 | CHO parental Ca
Cc1c(C(=O)O)nn(-c2ccccc2)c(=O)c1C#N | 0 | 5 | -6 | 60* | -3
Cc1cc(C(F)F)n2nc(C(=O)Nc3sc4c(c3C(N)=O)CCC4)nc2n1 | 2 | -4 | -2 | 57* | -4
COc1ccc(NS(=O)(=O)c2cc([N+](=O)[O-])ccc2N/N=C/c2c(C)[nH]c3ccccc23)cc1 | 3 | 3 | / | / | /
CCOC(=O)c1nnn(-c2nc(N3CCCC3)nc(N3CCCC3)n2)c1-c1ccccc1 | 0 | 18 | -19 | 9 | 1
Cc1ccc(-c2nc3ccc(Cl)cn3c2Cc2cccc(Cl)c2)cc1 | -2 | 20 | / | / | /
Cc1c(Cl)cccc1NC(=O)CSc1ncnc2c1cnn2CCc1ccccc1 | 3 | -31 | -11 | 19 | -8
CC(C)(C)c1ccc(C(=O)N2CCC(=O)N(C(COCc3ccccc3)Cc3ccccc3)CC2)cc1 (centres undefined) | 15 | 74* | -10 | 24 | -20
O=[N+]([O-])c1cnc(Sc2ccncn2)c([N+](=O)[O-])c1 | 10 | 5 | / | / | /
C[C@H](NC(=O)c1nc[nH]c1C(=O)NCc1ccc(CNC(=O)OC(C)(C)C)cc1)C(=O)OCc1ccccc1 | 21 | 82* | 40 | 17 | 12
Cc1cccc(C)c1OCC(=O)Nn1c(COc2ccccc2)nc2ccccc2c1=O | 6 | 51* | -9 | 13 | -9
CCSc1nsc(NC(=O)Nc2cccc(F)c2)n1 | 14 | 17 | 104* | 84* | 101*
Cc1c(C(=O)OCC(=O)Nc2cccc(S(N)(=O)=O)c2)oc2c1ccc1ccccc12 | 5 | 37 | 27 | 48* | 2
CCN(Cc1ccccc1)c1ccc(N=Nc2nn(C)c(C)c2[N+](=O)[O-])cc1 | -1 | -4 | -15 | 29 | -2
COc1ccc2c3c(cccc13)N(C)N=C2C | 12 | -1 | -22 | 66* | -16
CC1(C)CCCC2(C)C(OCCO)=CC(=O)C=C12 (centres undefined) | 3 | -4 | / | / | /
O=C(NCC(c1ccc(F)cc1)N1CCOCC1)c1ccc([N+](=O)[O-])o1 (centres undefined) | 2 | -14 | 9 | 48* | -2
C/C(Cn1cnc([N+](=O)[O-])n1)=N\NC(=O)c1ccccc1 | 2 | 9 | -17 | 37 | -13
CN=C(Nc1cc(C)nn1CCC#N)c1ccc(F)cc1 | 7 | -8 | -15 | 4 | -6
O=C(N/N=C/c1ccc([N+](=O)[O-])cc1)c1cc(C2CC2)[nH]n1 | 3 | -33 | -11 | 68* | -2
COc1ccc(Cl)cc1NC(=O)CSc1nc(C)cc(C)n1 | 3 | 0 | -27 | 12 | -11
COCCNC(=O)c1cc2ncc(Br)cn2n1 | 9 | 0 | -11 | 15 | -4
Cc1c(C(=O)NCc2ccc(C(C)C)cc2)sc(=O)n1Cc1cccc(F)c1 | 48* | 53* | / | / | /
O=C(CCN1C(=O)c2ccc([N+](=O)[O-])cc2C1=O)Nc1ccc(O)cc1C(=O)O | 14 | 1 | -14 | 56* | -6
CCCCN(C=O)c1c(CC)nc2ccc(C(=O)N3CCN(c4ccccc4)CC3)cn12 | 0 | -1 | / | / | /
Cc1cccc(CCN(C(=O)c2snc(C(N)=O)c2N)C(C(=O)NCC2CCCO2)c2ccc(F)cc2)c1 (centres undefined) | 30 | 59* | / | / | /
COc1ccc(NC(=O)C2CCCCN2S(=O)(=O)c2ccccc2)cc1S(=O)(=O)N1CCOCC1 (centres undefined) | 21 | 58* | / | / | /
COc1ccccc1NCCC(=O)OCC(=O)Nc1ccccc1F | 2 | -2 | -18 | 7 | -9

Compound activity as filed in PubChem.
